Test [1] concerns Mycobacterium tuberculosis. The experiment in a line: Antimycobacterial activity against Mycobacterium tuberculosis H37Ra assessed as inhibition of cell viability measured on day 8 by XTT assay in presence of menadione. In kind it is functional, organism-based. The settings on record: 192 h. A digest of the protocol:
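H37Ra log-phase culture grown in M. pheli medium at 37 °C, sonicated, then seeded at about 10^5 cells/mL. Serial dilutions of DMSO-dissolved samples were tested, with isoniazid as positive control, at 37 °C in a CO2 incubator for 8 days. Viability was read by XTT (200 μM, 20 min) then menadione (60 μM, 40 min), OD470. IC50 and IC90 came from dose-response curves.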
In general terms: Tetrazolium assays rely on reduction of a dye to a coloured formazan, in cell work by metabolically active cells.

For test [2], the system named is HepG2. The experiment in a line: Cytotoxicity against human HepG2 cells assessed as growth inhibition at 100 ug/mL after 120 hrs by MTT assay relative to control. The settings on record: HepG2, 120 h, read-out: GI. The test is classed as functional. Put shortly:
(§1)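 MTT (10 μL of 5 mg/mL) added for 1 h at 37 °C. Formazan dissolved in 2-propanol for 4 h, read at 490 nm against cell-free blank. DMSO-carrier wells taken as 100% growth.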

Test [3] has as its system HepG2. Briefly: Cytotoxicity against human HepG2 cells assessed as growth inhibition at IC90 after 120 hrs by MTT assay relative to control. In kind it is functional. Put shortly:
as §1

Test [4] has as its system THP-1. Briefly: Cytotoxicity against human THP1 cells assessed as growth inhibition at 100 ug/mL after 72 hrs by MTT assay relative to control. The test is classed as functional. The conditions noted are these: THP-1, 72 h, read-out: GI. A digest of the protocol: (§2)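 Viability by MTT (1 h, 37 °C), formazan taken up in 2-propanol 4 h, absorbance 490 nm against cell-free blank. Medium with matching DMSO served as 100% growth.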

Test [5] relates to THP-1. Briefly: Cytotoxicity against human THP1 cells assessed as growth inhibition at IC90 after 72 hrs by MTT assay relative to control. The test is classed as functional. A digest of the protocol:
as §2

The subject of test [6] is MCF7. The experiment in a line: Cytotoxicity against human MCF7 cells assessed as growth inhibition at 100 ug/mL after 192 hrs by MTT assay relative to control. The test is classed as functional. The settings on record: MCF7, 192 h, read-out: GI. Put shortly:
(§3)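 MCF-7 cells at ~10^5 cells/mL, 24 h adherence at 37 °C. MTT read-out: 1 h with MTT at 37 °C, then 2-propanol solubilization for 4 h, OD 490 nm versus cell-free wells. Growth expressed relative to DMSO-only controls (100%).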

Test [7] has as its system MCF7. The experiment in a line: Cytotoxicity against human MCF7 cells assessed as growth inhibition at IC90 after 192 hrs by MTT assay relative to control. In kind it is functional. Put shortly: as §3
In test [8] the test system is Escherichia coli. The experiment in a line: Antibacterial activity against Escherichia coli DH5[alpha] assessed as growth inhibition at IC90 after 6 hrs relative to control. In kind it is functional.
Test [9] deals with Mycolicibacterium smegmatis. The experiment in a line: Antimycobacterial activity against Mycobacterium smegmatis MC2 155 assessed as inhibition of cell viability at IC90 measured on day 3 by XTT assay in presence of menadione relative to control. The test is classed as functional, str. MC2 155.
For test [10], the system named is HepG2. The experiment in a line: Cytotoxicity against human HepG2 cells assessed as growth inhibition after 120 hrs by MTT assay. In kind it is functional. The settings on record: HepG2, 120 h. A digest of the protocol:
as §1

For test [11], the system named is THP-1. Briefly: Cytotoxicity against human THP1 cells assessed as growth inhibition after 72 hrs by MTT assay. The settings on record: THP-1, 72 h. The test is classed as functional. A digest of the protocol:
as §2

The test system of test [12] is MCF7. The experiment in a line: Cytotoxicity against human MCF7 cells assessed as growth inhibition after 192 hrs by MTT assay. In kind it is functional. The settings on record: MCF7, 192 h. Put shortly: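 MCF-7 cells at ~10^5 cells/mL, 24 h adherence at 37 °C. […] MTT read-out: 1 h with MTT at 37 °C, then 2-propanol solubilization for 4 h, OD 490 nm versus cell-free wells. Growth expressed relative to DMSO-only controls (100%).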

In test [13] the test system is Escherichia coli. Briefly: Antibacterial activity against Escherichia coli DH5[alpha] assessed as growth inhibition after 6 hrs. The test is classed as functional.
The subject of test [14] is Mycolicibacterium smegmatis. Briefly: Antimycobacterial activity against Mycobacterium smegmatis MC2 155 assessed as inhibition of cell viability measured on day 3 by XTT assay in presence of menadione. The test is classed as functional. The settings on record: str. MC2 155, 72 h. A digest of the protocol:
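M. smegmatis mc2 155 in microplate wells; on day 3, OD470 read as blank, then XTT (200 μM) added, shaken 1 min and held 20 min at 37 °C. Menadione (60 μM) was then added, mixed 1 min and held another 20 min at 37 °C before the final OD470 reading.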

For test [15], the system named is Mycobacterium tuberculosis. Briefly: Antimycobacterial activity against Mycobacterium tuberculosis H37Ra assessed as inhibition of cell viability at 100 ug/mL measured on day 8 by XTT assay in presence of menadione. The test is classed as functional, organism-based. Put shortly:
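M. tuberculosis H37Ra (ATCC 25177) grown aerobically to log phase in M. pheli medium at 37 °C, 150 rpm, then sonicated 2 min. About 10^5 cells/mL, 250 μL per well, exposed to DMSO-dissolved samples at 100 μg/mL and incubated at 37 °C in a CO2 incubator. Day 8 read-out: OD470 blank, XTT 200 μM for 20 min, menadione 60 μM for 40 min, then OD470.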

The term IC90 denotes the concentration needed for an effect of 90%. Usually IC50 stands for the concentration that gives 50% inhibition.

SMILES strings stand for the structures. In brackets after ≈: the same amount, converted by molar mass. Activity calls are given as the source filed them. The rule behind the calls is not given here.

On to `NNC(=O)c1ccncc1` [ISONIAZID], for which, in test [1], the IC90 is 0.055 µg/mL.
`C[C@@H]1CC[C@H]2C(C)(C)CCC[C@]2(C)[C@@]12CC[C@]1(CO[C@H](O)C1)O2`: the inhibition of growth at 100 µg/mL with HepG2 [2] turned out to be 14.4%; in the test with THP-1 [4], 21.7%; in the test on MCF7 [6] it was 42.4%. Moreover, the “growth inhibition (GI)” value stood at 6.92% with HepG2 [3], 8.18% in the test on THP-1 [5], 28.98% with MCF7 [7] and 23.15% with Escherichia coli [8]. The “inhibition (INH)” value in test [9] is 47.83%. Also, in test [1], the IC50 turned out to be 5.55 µg/mL. Further, the IC90 in [1] turned out to be 14.9 µg/mL.
As to `C=C[C@](C)(O)CC[C@@H]1[C@@]2(C)CCCC(C)(C)[C@H]2CC[C@@]1(C)O`, the inhibition of growth at 100 µg/mL in the test on THP-1 [4] is 96.4%. Moreover, the half-inhibitory concentration (IC50) in test [1] came to 5.95 µg/mL.
`CC(=O)O[C@H]1C(=O)[C@@]2(C)[C@H]([C@H](OC(=O)c3ccccc3)[C@]3(O)C[C@H](OC(=O)[C@H](O)[C@@H](NC(=O)c4ccccc4)c4ccccc4)C(C)=C1C3(C)C)[C@]1(OC(C)=O)CO[C@@H]1C[C@@H]2O` [PACLITAXEL]: the IC90 with HepG2 [10] was 78.9 µg/mL (≈ 92.4 µM); in the test with THP-1 [11] it was 98.6 µg/mL (≈ 115 µM); in the test with MCF7 [12], 107 µg/mL (≈ 125 µM). The results for the inhibition of growth at 100 µg/mL with HepG2 [2], with THP-1 [4] and with MCF7 [6] were 87.9%, 82.5% and 86.7%, respectively.
Consider `C[C@@H]1CC[C@H]2C(C)(C)CCC[C@]2(C)[C@@]1(O)CC/C(=C/CO)CO`, for which the inhibition of growth at 100 µg/mL was determined as 21.5% in the test on HepG2 [2], 9.07% with THP-1 [4] and 3.54% in the test on MCF7 [6]. Moreover, the “growth inhibition (GI)” value in the test on HepG2 [3] is 21.48%; with THP-1 [5], 9.07%; in the test with MCF7 [7], 3.54%; in the test on Escherichia coli [8], 11.47%. The “inhibition (INH)” value in [9] was 30.57%. Also, the IC50 in [1] was found to be 9.8 µg/mL.
With `CO[C@H]1/C=C/O[C@@]2(C)Oc3c(C)c(O)c4c(O)c(c(/C=N/N5CCN(C)CC5)c(O)c4c3C2=O)NC(=O)/C(C)=C\C=C\[C@H](C)[C@H](O)[C@@H](C)[C@@H](O)[C@@H](C)[C@H](OC(C)=O)[C@@H]1C` [RIFAMPIN], the IC90 amounted to 0.5 µg/mL (≈ 0.608 µM) in the test on Escherichia coli [13] and 0.2 µg/mL in test [14].
Regarding `COc1cc(O)c2c(=O)cc(-c3ccc(O)c(OC)c3)oc2c1`, the inhibition entry in [15] was “inactive”.

The record behind these values is ChEMBL document CHEMBL2429830, “Antimycobacterial labdane diterpenes from Leucas stelligera” (J Nat Prod, 2013).
